The source made the active and inactive calls. The rule behind the calls is not given here.
Experiments:
K562 [1] = assay: Induction of apoptosis in human K562 cells assessed as reduction in pro-caspase-3 levels at 10 uM incubated for 48 hrs by Western blot method relative to basal level; assay type: functional; conditions: K562, 48 h
Outline: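 K562 cells were seeded at 1.5 × 10⁵/well and treated 48 h. Lysate protein was measured by Lowry assay and run on SDS-PAGE. Blots on nitrocellulose were probed with alkaline phosphatase-conjugated antibodies to pro-caspases 3 and 6. Loading was checked by Ponceau red and β-actin immunoblot, with level expressed against basal. Three independent experiments.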

SNB-75 = assay: Growth inhibition of human SNB75 cells by NCI standard protocol based method; assay type: functional
Outline: (§1)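 NCI 60-cell-line screen, standard NCI protocol. Single high dose of 10⁻⁵ M first, then a 5-dose assay across the full panel. Reported as GI₅₀, TGI and LC₅₀, the molar concentrations giving 50% net growth inhibition, total growth inhibition and 50% net cell death. Where an effect was not reached, the highest tested concentration was used.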

K562 [2] = assay: Reduction in cell number of human K562 cells at 10 and 25 uM incubated for 48 hrs by light microscopy; assay type: functional, cell-based
Outline: (§2)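 K562 cells (8 × 10³/well) plated on poly-D-lysine-coated wells and treated at 10 or 25 μM for 48 h. Examined by light microscopy at 200× for shape, detachment, cell number and cell size.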

K562 [3] = assay: Induction of apoptosis in human K562 cells assessed as viable cells level at 10 uM incubated for 24 hrs by Annexin-V and propidium iodide staining staining based flow cytometry (reference value: 98%); assay type: functional
SR = assay: Growth inhibition of human SR cells by NCI standard protocol based method; assay type: functional; outline: as §1
SF-268 = assay: Growth inhibition of human SF268 cells by NCI standard protocol based method; assay type: functional
Outline: (§3)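 NCI full 60-cell-line panel, 5-dose assay to the NCI standard protocol. GI₅₀ is the molar concentration inhibiting 50% net cell growth. Mean graph midpoint is averaged over all lines; where the effect is not reached, the highest tested concentration is used.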

[4] = Growth inhibition of human SF295 cells by NCI standard protocol based method; assay type: functional; conditions: SF-295; outline: as §3
K562 [5] = assay: Induction of apoptosis in human K562 cells assessed as nuclear fragmentation at 10 uM incubated for 48 hrs by Hoechst 33342 staining based fluorescence microscopy; assay type: functional, cell-based
Outline: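 K562 cells (8 × 10³/well) on poly-D-lysine-coated wells, allowed to adhere overnight. Stained with Hoechst 33342 for 30 min, washed with PBS, resuspended in medium, then treated at 10 μM for 48 h.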

PC-3 = assay: Growth inhibition of human PC3 cells by NCI standard protocol based method; assay type: functional; outline: as §3
OVCAR-8 = assay: Growth inhibition of human OVCAR8 cells by NCI standard protocol based method; assay type: functional; outline: as §3
K562 [6] = assay: Induction of apoptosis in human K562 cells assessed as late apoptotic cells level at 10 uM incubated for 24 hrs by Annexin-V and propidium iodide staining staining based flow cytometry (reference value: 0.2%); assay type: functional
UACC-62 = assay: Growth inhibition of human UACC62 cells by NCI standard protocol based method; assay type: functional; outline: as §1
HT-29 = assay: Growth inhibition of human HT-29 cells by NCI standard protocol based method; assay type: functional; outline: as §3
NCI-H522 = assay: Growth inhibition of human NCI-H522 cells by NCI standard protocol based method; assay type: functional; outline: as §3
[7] = Growth inhibition of human LOXIMVI cells by NCI standard protocol based method; assay type: functional; conditions: LOX IMVI; outline: as §3
K562 [8] = assay: Induction of morphological changes in human K562 cells at 10 and 25 uM incubated for 48 hrs by light microscopy; assay type: functional, cell-based; outline: as §2
A498 = assay: Growth inhibition of human A498 cells by NCI standard protocol based method; assay type: functional; outline: as §3
MDA-MB-231 = assay: Growth inhibition of human MDA-MB-231 cells by NCI standard protocol based method; assay type: functional; outline: as §3
K562 [9] = assay: Induction of cell cycle arrest in human K562 cells assessed as accumulation at G0/G1 phase at 10 uM incubated for 48 hrs by propidium iodide staining based flow cytometry (reference value: 56.6%); assay type: functional
K562 [10] = assay: Induction of morphological changes in human K562 cells assessed as cell detachment at 10 and 25 uM incubated for 48 hrs by light microscopy; assay type: functional, cell-based; outline: as §2
Tubulin (Homo sapiens) = Tubulin (Homo sapiens) (UniProt P68371+Q9H4B7+P0DPH7+P68366+Q13509+Q71U36+P04350+Q3ZCM7+P07437+P68363+Q9BQE3+Q6PEY2+Q13885+Q9BVA1+Q9BUF5); assay: Inhibition of tubulin (unknown origin) assembly; assay type: protein-complex assay
K562 [11] = assay: Induction of mitotic arrest in human K562 cells; assay type: functional, cell-based
SNB-19 = assay: Growth inhibition of human SNB19 cells by NCI standard protocol based method; assay type: functional; outline: as §1
[12] = Growth inhibition of human Hs578T cells by NCI standard protocol based method; assay type: functional; conditions: Hs-578T; outline: as §3
K562 [13] = assay: Reduction in cell size of human K562 cells at 10 and 25 uM incubated for 48 hrs by light microscopy; assay type: functional, cell-based; outline: as §2
K562 [14] = assay: Induction of cell cycle arrest in human K562 cells assessed as accumulation at sub G0/G1 phase at 10 uM incubated for 48 hrs by propidium iodide staining based flow cytometry (reference value: 0.8%); assay type: functional
CCRF-CEM = assay: Growth inhibition of human CCRF-CEM cells by NCI standard protocol based method; assay type: functional; outline: as §3
NCI-H460 = assay: Growth inhibition of human NCI-H460 cells by NCI standard protocol based method; assay type: functional; outline: as §3
MDA-MB-468 = assay: Growth inhibition of human MDA-MB-468 cells by NCI standard protocol based method; assay type: functional; outline: as §3
K562 [15] = assay: Induction of cell cycle arrest in human K562 cells assessed as accumulation at sub G0/G1 phase at 10 uM incubated for 24 hrs by propidium iodide staining based flow cytometry (reference value: 0.8%); assay type: functional
NCI-H23 = assay: Growth inhibition of human NCI-H23 cells by NCI standard protocol based method; assay type: functional; outline: as §3
SK-MEL-2 = assay: Growth inhibition of human SK-MEL-2 cells by NCI standard protocol based method; assay type: functional; outline: as §3
[16] = Growth inhibition of human COLO205 cells by NCI standard protocol based method; assay type: functional; conditions: COLO 205; outline: as §3
K562 [17] = assay: Induction of apoptosis in human K562 cells assessed as necrotic cells level at 10 uM incubated for 24 hrs by Annexin-V and propidium iodide staining staining based flow cytometry (reference value: 0.3%); assay type: functional
786-0 = assay: Growth inhibition of human 786-0 cells by NCI standard protocol based method; assay type: functional; outline: as §3
SW-620 = assay: Growth inhibition of human SW620 cells by NCI standard protocol based method; assay type: functional; outline: as §1
A549 = assay: Growth inhibition of human A549/ATCC cells by NCI standard protocol based method; assay type: functional; outline: as §3
K562 [18] = assay: Induction of cell cycle arrest in human K562 cells assessed as accumulation at G0/G1 phase at 10 uM incubated for 24 hrs by propidium iodide staining based flow cytometry (reference value: 54.9%); assay type: functional
MCF7 = assay: Growth inhibition of human MCF7 cells by NCI standard protocol based method; assay type: functional; outline: as §3
K562 [19] = assay: Induction of apoptosis in human K562 cells assessed as early apoptotic cells level at 10 uM incubated for 24 hrs by Annexin-V and propidium iodide staining staining based flow cytometry (reference value: 1.6%); assay type: functional

NC(=O)c1cc(I)ccc1NC(=O)COc1ccccc1
inhibition at 10 µM (K562 [1]): 40%
GI50 (SNB-75): 0.215 µM
Activity (K562 [2]): Active
Activity (K562 [3]): 62.1%
GI50 (SR): 0.221 µM
GI50 (SF-268): 0.934 µM
GI50 [4]: 0.223 µM
Activity (K562 [5]): Active
GI50 (PC-3): 0.428 µM
GI50 (OVCAR-8): 0.904 µM
Activity (K562 [6]): 12.5%
GI50 (UACC-62): 0.701 µM
GI50 (HT-29): 0.349 µM
GI50 (NCI-H522): 0.63 µM
GI50 [7]: 0.822 µM
Activity (K562 [8]): Active
GI50 (A498): 1.02 µM
GI50 (MDA-MB-231): 1.28 µM
Activity (K562 [9]): 45.2%
Activity (K562 [10]): Active
inhibition (Tubulin (Homo sapiens)): inactive
Activity (K562 [11]): Active
GI50 (SNB-19): 0.913 µM
GI50 [12]: 0.63 µM
Activity (K562 [13]): Active
Activity (K562 [14]): 32.9%
GI50 (CCRF-CEM): 0.382 µM
GI50 (NCI-H460): 0.425 µM
GI50 (MDA-MB-468): 0.351 µM
Activity (K562 [15]): 14.5%
GI50 (NCI-H23): 0.657 µM
GI50 (SK-MEL-2): 0.463 µM
GI50 [16]: 0.353 µM
Activity (K562 [17]): 0.9%
GI50 (786-0): 1.07 µM
GI50 (SW-620): 0.454 µM
GI50 (A549): 0.732 µM
Activity (K562 [18]): 78.5%
GI50 (MCF7): 0.23 µM
Activity (K562 [19]): 24.5%

NC(=O)c1cc(Cl)ccc1NC(=O)COc1ccccc1
GI50 (SNB-75): 1.81 µM
GI50 (SR): 0.777 µM
GI50 (SF-268): 9.89 µM
GI50 [4]: 1.96 µM
GI50 (PC-3): 3.22 µM
GI50 (OVCAR-8): 7.06 µM
GI50 (UACC-62): 5.42 µM
GI50 (HT-29): 1.74 µM
GI50 (NCI-H522): 3.78 µM
GI50 [7]: 8.33 µM
GI50 (A498): 1.41 µM
GI50 (MDA-MB-231): 9.01 µM
inhibition (Tubulin (Homo sapiens)): inactive
Activity (K562 [11]): Active
GI50 (SNB-19): 11.7 µM
GI50 [12]: 4.65 µM
GI50 (CCRF-CEM): 3.07 µM
GI50 (NCI-H460): 3 µM
GI50 (MDA-MB-468): 1.74 µM
GI50 (NCI-H23): 5.9 µM
GI50 (SK-MEL-2): 5.08 µM
GI50 [16]: 2.51 µM
GI50 (786-0): 9.54 µM
GI50 (SW-620): 2.58 µM
GI50 (A549): 7.06 µM
GI50 (MCF7): 1.81 µM

COc1cc(NC(=O)COc2ccccc2)c(C(N)=O)cc1OC
inhibition at 10 µM (K562 [1]): 50%
GI50 (SNB-75): 0.547 µM
Activity (K562 [2]): Active
Activity (K562 [3]): 63.3%
GI50 (SR): 0.515 µM
GI50 (SF-268): 6.77 µM
GI50 [4]: 0.93 µM
Activity (K562 [5]): Active
GI50 (PC-3): 2.23 µM
GI50 (OVCAR-8): 3.01 µM
Activity (K562 [6]): 11.6%
GI50 (UACC-62): 2.52 µM
GI50 (HT-29): 0.437 µM
GI50 (NCI-H522): 0.41 µM
GI50 [7]: 1.81 µM
Activity (K562 [8]): Active
GI50 (A498): 2.77 µM
GI50 (MDA-MB-231): 2.39 µM
Activity (K562 [9]): 39.4%
Activity (K562 [10]): Active
inhibition (Tubulin (Homo sapiens)): inactive
Activity (K562 [11]): Active
GI50 (SNB-19): 3.31 µM
GI50 [12]: 0.771 µM
Activity (K562 [13]): Active
Activity (K562 [14]): 20.6%
GI50 (CCRF-CEM): 0.562 µM
GI50 (NCI-H460): 0.529 µM
GI50 (MDA-MB-468): 0.848 µM
Activity (K562 [15]): 13.2%
GI50 (NCI-H23): 1.32 µM
GI50 (SK-MEL-2): 0.203 µM
GI50 [16]: 0.453 µM
Activity (K562 [17]): 2.3%
GI50 (786-0): 7.32 µM
GI50 (SW-620): 0.646 µM
GI50 (A549): 0.917 µM
Activity (K562 [18]): 80%
GI50 (MCF7): 0.661 µM
Activity (K562 [19]): 22.7%

COc1ccc(NC(=O)COc2ccccc2)c(C(N)=O)c1
GI50 (SNB-75): 0.245 µM
GI50 (SR): 0.392 µM
GI50 (SF-268): 2.42 µM
GI50 [4]: 0.65 µM
GI50 (PC-3): 0.464 µM
GI50 (OVCAR-8): 3.13 µM
GI50 (UACC-62): 1.05 µM
GI50 (HT-29): 0.388 µM
GI50 (NCI-H522): 1.19 µM
GI50 [7]: 0.869 µM
GI50 (A498): 0.304 µM
GI50 (MDA-MB-231): 2.03 µM
inhibition (Tubulin (Homo sapiens)): inactive
Activity (K562 [11]): Active
GI50 (SNB-19): 3.2 µM
GI50 [12]: 0.592 µM
GI50 (CCRF-CEM): 0.487 µM
GI50 (NCI-H460): 0.484 µM
GI50 (MDA-MB-468): 0.345 µM
GI50 (NCI-H23): 1.38 µM
GI50 (SK-MEL-2): 0.611 µM
GI50 [16]: 0.487 µM
GI50 (786-0): 2.1 µM
GI50 (SW-620): 0.448 µM
GI50 (A549): 0.908 µM
GI50 (MCF7): 0.497 µM
